Tests used:
[1] = molecular target: Mitogen-activated protein kinase 11 (Homo sapiens) (UniProt Q15759); assay: Inhibition of human Stress activated protein kinase 2b at 10 uM; design: scale not given: the % may be the effect or the level left
How it was run: (§1)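 Upstate kinase selectivity panel: each kinase phosphorylated its peptide or protein substrate with 10 µM compound present and 10 µM ATP. Reactions were linear with time. Activity is reported as the mean percentage of control incubations, from duplicate determinations.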

[2] = molecular target: CDK6/cyclin D3 (Homo sapiens) (UniProt P30281+Q00534); assay: Inhibition of Cyclin-dependent kinase 6-cyclin D3 at 10 uM; format: protein-complex assay; design: scale not given: the % may be the effect or the level left
How it was run: (§2)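 Outsourced selectivity panel. Each kinase phosphorylated its own peptide or protein substrate in the presence of 10 µM compound and 10 µM ATP, within the linear time range. Activity given as mean percent of control incubations from duplicate determinations.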

[3] = molecular target: Tyrosine-protein kinase Lyn (Homo sapiens) (UniProt P07948); assay: Inhibition of Protein tyrosine kinase Lyn at 10 uM; design: scale not given: the % may be the effect or the level left; how it was run: as §2
[4] = molecular target: Cyclin-dependent kinase 2 (Homo sapiens, UniProt P24941); assay: Inhibition of Cyclin-dependent kinase 2 (CDK2)
How it was run: (§3)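 Reaction started with 30–150 ng kinase, run 1 h at 30 °C. Peptides captured on streptavidin plates and counted. IC50 from 6–10 concentrations; ≥3 experiments in duplicate; ± SEM.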

[5] = molecular target: 3-phosphoinositide-dependent protein kinase 1 (Homo sapiens) (UniProt O15530); assay: Inhibition of human 3-phosphoinositide-dependent protein kinase 1 at 10 uM; design: scale not given: the % may be the effect or the level left; how it was run: as §2
[6] = molecular target: Proto-oncogene tyrosine-protein kinase Src (Homo sapiens) (UniProt P12931); assay: Inhibition of human Src tyrosine kinase at 10 uM; design: scale not given: the % may be the effect or the level left; how it was run: as §1
Sequence of Proto-oncogene tyrosine-protein kinase Src (Homo sapiens) (P12931 2-536 limits assumed): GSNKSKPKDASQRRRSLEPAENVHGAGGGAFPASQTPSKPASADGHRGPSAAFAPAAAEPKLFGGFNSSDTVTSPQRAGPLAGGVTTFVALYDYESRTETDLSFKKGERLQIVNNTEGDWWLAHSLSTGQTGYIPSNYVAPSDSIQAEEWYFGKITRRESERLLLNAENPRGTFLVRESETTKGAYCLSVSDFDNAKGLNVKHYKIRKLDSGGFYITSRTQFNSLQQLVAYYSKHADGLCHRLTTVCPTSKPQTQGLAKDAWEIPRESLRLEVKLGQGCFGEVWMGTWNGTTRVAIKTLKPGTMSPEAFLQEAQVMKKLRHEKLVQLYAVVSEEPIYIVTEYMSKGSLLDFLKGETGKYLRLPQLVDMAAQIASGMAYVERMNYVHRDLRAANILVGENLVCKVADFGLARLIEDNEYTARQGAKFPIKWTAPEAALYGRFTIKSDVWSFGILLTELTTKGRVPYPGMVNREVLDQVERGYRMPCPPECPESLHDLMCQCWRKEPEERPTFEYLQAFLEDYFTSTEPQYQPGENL

[7] = molecular target: Insulin-like growth factor 1 receptor (Homo sapiens) (UniProt P08069); assay: Inhibition of Type 1 insulin like growth factor receptor at 10 uM; design: scale not given: the % may be the effect or the level left; how it was run: as §2
[8] = Inhibitory activity against Protein kinase A was determined
[9] = molecular target: Tyrosine-protein kinase SYK (Homo sapiens) (UniProt P43405); assay: Inhibition of Syk protein tyrosine kinase at 10 uM; design: scale not given: the % may be the effect or the level left; how it was run: as §2
[10] = molecular target: Ribosomal protein S6 kinase alpha-5 (Homo sapiens) (UniProt O75582); assay: Inhibition of human MSK-1 kinase at 10 uM; design: scale not given: the % may be the effect or the level left; how it was run: as §2
[11] = molecular target: Fibroblast growth factor receptor 3 (Homo sapiens) (UniProt P22607); assay: Inhibition of Fibroblast growth factor receptor 3 at 10 uM; design: scale not given: the % may be the effect or the level left; how it was run: as §2
[12] = molecular target: RAC-beta serine/threonine-protein kinase (Homo sapiens) (UniProt P31751); assay: Inhibition of Protein kinase B beta at 10 uM; design: scale not given: the % may be the effect or the level left; how it was run: as §2
Sequence of RAC-beta serine/threonine-protein kinase (Homo sapiens) (P31751 whole entry): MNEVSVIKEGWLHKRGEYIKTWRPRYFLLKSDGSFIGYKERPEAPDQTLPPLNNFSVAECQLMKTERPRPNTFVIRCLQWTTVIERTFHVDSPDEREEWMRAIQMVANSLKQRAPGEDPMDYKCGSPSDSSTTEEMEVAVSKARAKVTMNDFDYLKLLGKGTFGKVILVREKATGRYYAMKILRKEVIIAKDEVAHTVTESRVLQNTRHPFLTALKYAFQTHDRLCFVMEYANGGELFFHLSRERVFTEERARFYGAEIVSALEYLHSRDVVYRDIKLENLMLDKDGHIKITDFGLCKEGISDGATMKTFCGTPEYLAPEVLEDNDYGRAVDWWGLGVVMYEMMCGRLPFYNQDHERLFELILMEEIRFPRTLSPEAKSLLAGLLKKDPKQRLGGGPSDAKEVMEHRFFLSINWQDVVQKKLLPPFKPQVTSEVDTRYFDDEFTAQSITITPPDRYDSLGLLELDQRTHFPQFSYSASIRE

[13] = molecular target: Tyrosine-protein kinase CSK (Homo sapiens) (UniProt P41240); assay: Inhibition of Csk tyrosine kinase at 10 uM; design: scale not given: the % may be the effect or the level left; how it was run: as §2
[14] = molecular target: Platelet-derived growth factor receptor beta (Homo sapiens) (UniProt P09619); assay: Inhibition of Platelet-derived growth factor receptor beta at 10 uM; design: scale not given: the % may be the effect or the level left; how it was run: as §2
[15] = molecular target: AMP-activated protein kinase, AMPK (Homo sapiens) (UniProt P54646+O43741+P54619+Q9UGJ0+Q9Y478+Q13131+Q9UGI9); assay: Inhibition of rat liver AMP-activated Protein Kinase at 10 uM; design: scale not given: the % may be the effect or the level left; details: target entry is the homologue from another species; how it was run: as §1
Saccharomyces cerevisiae = assay: Inhibition of yeast Casein kinase I at 10 uM; design: scale not given: the % may be the effect or the level left; how it was run: as §1
[16] = molecular target: MAP kinase-activated protein kinase 5 (Homo sapiens) (UniProt Q8IW41); assay: Inhibition of human Protein kinase PRAK at 10 uM; design: scale not given: the % may be the effect or the level left; how it was run: as §2
[17] = molecular target: Dual specificity mitogen-activated protein kinase kinase 6 (Homo sapiens) (UniProt P52564); assay: Inhibition of human Mitogen activated protein kinase kinase 6 at 10 uM; design: scale not given: the % may be the effect or the level left; how it was run: as §2
Sequence of Dual specificity mitogen-activated protein kinase kinase 6 (Homo sapiens) (P52564 whole entry): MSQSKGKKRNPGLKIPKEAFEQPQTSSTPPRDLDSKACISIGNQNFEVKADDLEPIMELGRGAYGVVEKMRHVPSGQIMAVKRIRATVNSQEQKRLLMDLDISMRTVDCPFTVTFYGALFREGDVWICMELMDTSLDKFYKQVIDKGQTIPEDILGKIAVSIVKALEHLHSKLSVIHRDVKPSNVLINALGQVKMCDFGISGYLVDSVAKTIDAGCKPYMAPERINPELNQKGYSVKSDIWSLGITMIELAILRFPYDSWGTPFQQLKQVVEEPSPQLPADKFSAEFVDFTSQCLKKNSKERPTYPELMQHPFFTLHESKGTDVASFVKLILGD

[18] = molecular target: Serine/threonine-protein kinase Chk1 (Homo sapiens) (UniProt O14757); assay: Inhibition of human Serine/threonine-protein kinase Chk1 at 10 uM; design: scale not given: the % may be the effect or the level left; how it was run: as §1
Sequence of Serine/threonine-protein kinase Chk1 (Homo sapiens) (O14757 whole entry): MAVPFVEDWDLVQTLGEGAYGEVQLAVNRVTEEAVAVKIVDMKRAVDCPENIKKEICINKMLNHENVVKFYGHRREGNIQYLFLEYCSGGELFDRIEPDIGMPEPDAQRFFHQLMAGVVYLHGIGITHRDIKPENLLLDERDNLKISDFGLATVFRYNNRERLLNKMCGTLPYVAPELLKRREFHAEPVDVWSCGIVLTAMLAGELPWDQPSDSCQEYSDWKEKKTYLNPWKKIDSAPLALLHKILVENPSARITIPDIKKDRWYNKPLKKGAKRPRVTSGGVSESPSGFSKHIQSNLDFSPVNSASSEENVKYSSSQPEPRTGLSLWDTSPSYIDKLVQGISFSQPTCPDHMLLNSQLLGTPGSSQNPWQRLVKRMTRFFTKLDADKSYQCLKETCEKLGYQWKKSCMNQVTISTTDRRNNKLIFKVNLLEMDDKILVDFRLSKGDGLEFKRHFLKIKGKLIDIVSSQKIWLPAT

[19] = molecular target: Dual specificity mitogen-activated protein kinase kinase 4 (Mus musculus) (UniProt P47809); assay: Inhibition of mouse Mitogen activated protein kinase kinase 4 at 10 uM; design: scale not given: the % may be the effect or the level left; how it was run: as §1
[20] = molecular target: Tyrosine-protein kinase Fyn (Homo sapiens) (UniProt P06241); assay: Inhibition of human Fyn tyrosine kinase at 10 uM; design: scale not given: the % may be the effect or the level left; how it was run: as §2
[21] = molecular target: Cyclin-dependent kinase 1 (Homo sapiens, UniProt P06493); assay: Inhibition of Cyclin-dependent kinase 1; how it was run: as §3
Sequence of Cyclin-dependent kinase 1 (P06493 whole entry): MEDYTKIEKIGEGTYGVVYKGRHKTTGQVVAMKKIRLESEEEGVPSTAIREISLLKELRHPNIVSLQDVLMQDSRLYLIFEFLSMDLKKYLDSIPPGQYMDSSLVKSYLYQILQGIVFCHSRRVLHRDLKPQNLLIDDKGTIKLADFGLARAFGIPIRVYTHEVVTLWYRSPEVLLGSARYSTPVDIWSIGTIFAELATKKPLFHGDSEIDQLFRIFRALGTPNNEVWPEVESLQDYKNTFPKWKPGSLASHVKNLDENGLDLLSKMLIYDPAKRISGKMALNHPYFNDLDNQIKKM

[22] = molecular target: T1, Protein kinase C gamma type (Homo sapiens, UniProt P05129); assay: Inhibition of human Protein kinase C gamma at 10 uM; design: scale not given: the % may be the effect or the level left; how it was run: as §2
[23] = molecular target: T1, Protein kinase C gamma type; assay: Inhibition of Protein kinase C gamma (PKC-gamma)
How it was run: (§4)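 Recombinant human PKCα, PKCγ or PKCβII (5–10 mU) phosphorylating histone H1 (0.1 mg/mL) with 33P-ATP, total ATP 10 µM. Buffer 50 mM Hepes pH 7.4 with Triton X-100, CaCl2, Mg acetate, phosphatidylserine and diacylglycerol. Run 40 min at room temperature, stopped with phosphoric acid, then P30 filter counting. IC50 from 6–10 concentrations; ≥3 experiments in duplicate; ± SEM.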

[24] = molecular target: Platelet-derived growth factor receptor alpha (Homo sapiens) (UniProt P16234); assay: Inhibition of Platelet-derived growth factor receptor alpha at 10 uM; design: scale not given: the % may be the effect or the level left; how it was run: as §2
Sequence of Platelet-derived growth factor receptor alpha (Homo sapiens) (P16234 whole entry): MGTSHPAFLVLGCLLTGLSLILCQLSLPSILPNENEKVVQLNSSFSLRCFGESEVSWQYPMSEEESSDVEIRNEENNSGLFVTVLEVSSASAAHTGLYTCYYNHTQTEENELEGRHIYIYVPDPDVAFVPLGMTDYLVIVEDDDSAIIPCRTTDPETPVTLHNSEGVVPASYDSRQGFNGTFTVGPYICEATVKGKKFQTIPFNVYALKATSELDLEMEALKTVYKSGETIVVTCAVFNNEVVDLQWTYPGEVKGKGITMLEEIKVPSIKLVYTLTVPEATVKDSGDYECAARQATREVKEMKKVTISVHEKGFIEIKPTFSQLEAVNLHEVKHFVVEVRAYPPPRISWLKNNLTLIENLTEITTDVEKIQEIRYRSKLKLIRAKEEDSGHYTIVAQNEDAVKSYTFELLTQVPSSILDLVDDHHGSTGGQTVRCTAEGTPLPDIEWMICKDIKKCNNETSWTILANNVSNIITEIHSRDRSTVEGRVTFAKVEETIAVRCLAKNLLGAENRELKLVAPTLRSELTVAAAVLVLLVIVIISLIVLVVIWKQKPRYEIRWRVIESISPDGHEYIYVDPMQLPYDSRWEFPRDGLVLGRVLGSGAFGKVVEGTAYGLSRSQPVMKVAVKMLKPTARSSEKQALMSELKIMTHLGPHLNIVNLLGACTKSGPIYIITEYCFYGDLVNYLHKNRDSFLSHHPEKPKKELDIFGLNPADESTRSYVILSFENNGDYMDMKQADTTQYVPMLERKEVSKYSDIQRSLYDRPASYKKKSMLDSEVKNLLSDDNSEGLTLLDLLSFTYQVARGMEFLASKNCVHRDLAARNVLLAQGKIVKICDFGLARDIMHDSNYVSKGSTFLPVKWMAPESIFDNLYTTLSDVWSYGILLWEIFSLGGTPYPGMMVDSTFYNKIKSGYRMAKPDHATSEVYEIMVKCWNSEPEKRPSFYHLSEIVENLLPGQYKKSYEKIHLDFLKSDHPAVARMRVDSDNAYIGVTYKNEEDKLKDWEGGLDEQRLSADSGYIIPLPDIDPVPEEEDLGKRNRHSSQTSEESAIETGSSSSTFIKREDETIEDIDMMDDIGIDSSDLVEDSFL

[25] = molecular target: Glycogen synthase kinase-3 beta (Homo sapiens) (UniProt P49841); assay: Inhibition of human glycogen synthase kinase-3beta (GSK3-beta) at 10 uM; design: scale not given: the % may be the effect or the level left; how it was run: as §1
Sequence of Glycogen synthase kinase-3 beta (Homo sapiens) (P49841 whole entry, looked up): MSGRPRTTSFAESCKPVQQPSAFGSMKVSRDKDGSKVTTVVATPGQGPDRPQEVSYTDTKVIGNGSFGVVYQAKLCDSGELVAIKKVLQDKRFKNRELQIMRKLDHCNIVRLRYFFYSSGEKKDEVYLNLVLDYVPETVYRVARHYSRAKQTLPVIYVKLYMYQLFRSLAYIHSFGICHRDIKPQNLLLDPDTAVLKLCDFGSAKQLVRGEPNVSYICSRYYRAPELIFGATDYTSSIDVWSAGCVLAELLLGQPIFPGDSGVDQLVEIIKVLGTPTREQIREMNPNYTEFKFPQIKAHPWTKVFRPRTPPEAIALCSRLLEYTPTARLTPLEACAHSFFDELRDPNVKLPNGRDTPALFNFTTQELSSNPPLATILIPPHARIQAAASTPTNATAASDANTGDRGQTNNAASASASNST

[26] = molecular target: Protein kinase C beta type (Homo sapiens, UniProt P05771); assay: Inhibition of Protein kinase C beta 2
Sequence of Protein kinase C beta type (P05771 whole entry): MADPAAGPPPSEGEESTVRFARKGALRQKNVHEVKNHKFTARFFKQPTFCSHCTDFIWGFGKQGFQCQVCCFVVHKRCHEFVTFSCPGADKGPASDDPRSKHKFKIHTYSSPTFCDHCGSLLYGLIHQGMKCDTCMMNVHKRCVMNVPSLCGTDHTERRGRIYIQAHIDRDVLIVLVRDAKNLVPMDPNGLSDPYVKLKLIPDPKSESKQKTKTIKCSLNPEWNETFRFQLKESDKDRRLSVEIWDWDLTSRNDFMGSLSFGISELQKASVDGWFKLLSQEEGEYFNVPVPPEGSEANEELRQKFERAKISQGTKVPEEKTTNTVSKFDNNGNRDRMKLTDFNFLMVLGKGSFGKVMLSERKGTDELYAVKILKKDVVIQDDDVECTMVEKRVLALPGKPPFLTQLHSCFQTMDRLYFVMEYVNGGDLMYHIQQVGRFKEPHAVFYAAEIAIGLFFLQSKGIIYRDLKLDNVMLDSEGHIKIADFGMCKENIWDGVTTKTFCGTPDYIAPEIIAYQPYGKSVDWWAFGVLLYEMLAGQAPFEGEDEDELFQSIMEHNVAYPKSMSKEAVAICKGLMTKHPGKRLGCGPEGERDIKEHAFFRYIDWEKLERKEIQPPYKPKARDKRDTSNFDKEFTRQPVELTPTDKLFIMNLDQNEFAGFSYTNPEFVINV
How it was run: as §4, with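 “counting.” for “counting. IC50 from 6–10 concentrations; ≥3 experiments in duplicate; ± SEM.”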

[27] = molecular target: T2, Protein kinase C theta type (Homo sapiens, UniProt Q04759); assay: Inhibition of Protein kinase C theta at 10 uM; design: scale not given: the % may be the effect or the level left; how it was run: as §2
[28] = molecular target: Protein kinase C alpha type (Homo sapiens, UniProt P17252); assay: Inhibition of human Protein kinase C alpha at 10 uM; design: scale not given: the % may be the effect or the level left; how it was run: as §2
[29] = molecular target: T2, Protein kinase C theta type; assay: Inhibition of Protein kinase C theta
How it was run: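 Recombinant human PKCθ (5–10 mU) with histone H1 (0.1 mg/mL) and 33P-ATP, total ATP 10 µM, in 8 mM MOPS pH 7.0, 0.2 mM EDTA, 10 mM Mg acetate. Run 40 min at room temperature, stopped with phosphoric acid, then P30 filter counting. IC50 from 6–10 concentrations; ≥3 experiments in duplicate; ± SEM.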

[30] = molecular target: Cyclin-dependent kinase 5/CDK5 activator 1 (Homo sapiens) (UniProt Q00535+Q15078); assay: Inhibition of Cyclin-dependent kinase 5-p35nck5a at 10 uM; format: protein-complex assay; design: scale not given: the % may be the effect or the level left; how it was run: as §2
[31] = molecular target: MAP kinase-activated protein kinase 2 (Homo sapiens) (UniProt P49137); assay: Inhibition of human MAP kinase-activated protein kinase 2 at 10 uM; design: scale not given: the % may be the effect or the level left; how it was run: as §2
[32] = molecular target: RAF proto-oncogene serine/threonine-protein kinase (Homo sapiens) (UniProt P04049); assay: Inhibition of human RAF proto-oncogene serine/threonine-protein kinase (c-RAF) at 10 uM; design: scale not given: the % may be the effect or the level left; how it was run: as §2
Sequence of RAF proto-oncogene serine/threonine-protein kinase (Homo sapiens) (P04049 whole entry): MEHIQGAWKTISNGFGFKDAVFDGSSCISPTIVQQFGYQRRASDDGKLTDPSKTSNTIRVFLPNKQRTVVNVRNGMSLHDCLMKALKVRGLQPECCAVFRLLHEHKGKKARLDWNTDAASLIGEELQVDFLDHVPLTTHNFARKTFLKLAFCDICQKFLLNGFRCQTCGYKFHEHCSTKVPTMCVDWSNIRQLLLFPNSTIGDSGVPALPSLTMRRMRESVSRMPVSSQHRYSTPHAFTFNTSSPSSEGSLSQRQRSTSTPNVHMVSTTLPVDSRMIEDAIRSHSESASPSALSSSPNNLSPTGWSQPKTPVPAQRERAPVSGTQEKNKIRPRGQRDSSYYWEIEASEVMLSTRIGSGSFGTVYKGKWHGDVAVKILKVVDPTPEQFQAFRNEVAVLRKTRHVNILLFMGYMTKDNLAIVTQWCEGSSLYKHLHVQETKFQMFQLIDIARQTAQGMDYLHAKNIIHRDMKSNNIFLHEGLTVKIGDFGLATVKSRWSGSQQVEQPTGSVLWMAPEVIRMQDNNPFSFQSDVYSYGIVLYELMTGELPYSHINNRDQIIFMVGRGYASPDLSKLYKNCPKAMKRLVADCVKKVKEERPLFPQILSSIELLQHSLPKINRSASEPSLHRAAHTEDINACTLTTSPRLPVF

[33] = molecular target: CDK3/cyclin E (Homo sapiens) (UniProt P24864+O96020+Q00526); assay: Inhibition of cyclin-dependent kinase 3-cyclin E at 10 uM; format: protein-complex assay; design: scale not given: the % may be the effect or the level left; how it was run: as §2
[34] = Inhibition of Vascular endothelial growth factor receptor 2; design: species or system Homo sapiens; how it was run: as §3

SMILES	Activity [1] [%]	Activity [2] [%]	Activity [3] [%]	IC50 [4] [µM]	Activity [5] [%]	Activity [6] [%]	Activity [7] [%]	IC50 [8] [µM]	Activity [9] [%]	Activity [10] [%]	Activity [11] [%]	Activity [12] [%]	Activity [13] [%]	Activity [14] [%]	Activity [15] [%]	Activity (Saccharomyces cerevisiae) [%]	Activity [16] [%]	Activity [17] [%]	Activity [18] [%]	Activity [19] [%]	other results
O=C1NC(=O)C2=C1c1cn(c3ncccc13)CCOCCOCCOCCn1cc2c2cccnc21	105	97	99	> 10	90	90	107	> 10	67	61	58	93	84	84	88	84	88	87	101	110	Activity [20]: 92%; IC50 [21]: > 10 µM; Activity [22]: 77%; IC50 [23]: > 10 µM; Activity [24]: 130%; Activity [25]: 0%; IC50 [26]: 1.16 µM; Activity [27]: 71%; Activity [28]: 51%; IC50 [29]: > 10 µM; Activity [30]: 82%; Activity [31]: 97%; Activity [32]: 91%; Activity [33]: 72%; IC50 [34]: > 10 µM
O=C1NC(=O)C2=C1c1cn(c3ncccc13)CCOCCOCCOCCOCCn1cc2c2cccnc21	104	97	92	> 10	94	89	97	> 10	72	89	61	97	103	86	99	89	102	85	102	107	Activity [20]: 95%; IC50 [21]: > 10 µM; Activity [22]: 96%; IC50 [23]: > 10 µM; Activity [24]: 112%; Activity [25]: 0%; IC50 [26]: > 10 µM; Activity [27]: 88%; Activity [28]: 94%; IC50 [29]: > 10 µM; Activity [30]: 105%; Activity [31]: 85%; Activity [32]: 97%; Activity [33]: 97%; IC50 [34]: > 10 µM

Source: ChEMBL document CHEMBL1145082 (J Med Chem, 2003)
